Test results published in ChEMBL document CHEMBL1121446, “Quantitative structure-pharmacokinetic relationships derived on antibacterial sulfonamides in rats and its comparison to quantitative structure-activity relationships” (J Med Chem, 1980).

tested on: not listed separately; assay: Total clearance from the body in rat; assay type: ADME, organism-based; details: in vivo, read-out: ClT

clearance [mL/min] | Structure (SMILES)
0.77 | N#Cc1cccnc1NS(=O)(=O)c1ccc(N)cc1
0.195 | Cc1cc(Cl)cnc1NS(=O)(=O)c1ccc(N)cc1
0.91 | COc1cccnc1NS(=O)(=O)c1ccc(N)cc1
1.17 | Cc1cccnc1NS(=O)(=O)c1ccc(N)cc1
0.2 | Nc1ccc(S(=O)(=O)Nc2ncccc2Cl)cc1

The next lines start with the compound.

Structure (SMILES) | clearance [mL/min]
Cc1ccc(NS(=O)(=O)c2ccc(N)cc2)nc1 | 1.15
Cc1cc(Br)cnc1NS(=O)(=O)c1ccc(N)cc1 | 0.2
Cc1ccnc(NS(=O)(=O)c2ccc(N)cc2)c1 | 1.38
Cc1cccc(NS(=O)(=O)c2ccc(N)cc2)n1 | 1.04
Nc1ccc(S(=O)(=O)Nc2ccc([N+](=O)[O-])cn2)cc1 | 0.135

species on record: Rattus norvegicus; assay: Affinity for protein binding expressed as association constant in fresh rat serum; assay type: ADME, organism-based; details: not given
Outline: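 Sulfapyridines added to freshly prepared rat serum at 100-600 µmol/L in 100 µmol/L steps. Samples ultracentrifuged 10 h at 45000 rpm (g = 150000), 37 °C. Unbound drug in the top protein-free layer measured photometrically by Bratton-Marshall. Total drug measured before centrifugation, with controls correcting for sedimentation of unbound drug. Bound = total − free; Kassoc from a Scatchard plot.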

K ass | Structure (SMILES)
1820 l M-1 | N#Cc1cccnc1NS(=O)(=O)c1ccc(N)cc1
2399 l M-1 | COc1cccnc1NS(=O)(=O)c1ccc(N)cc1
1622 l M-1 | Cc1cccnc1NS(=O)(=O)c1ccc(N)cc1
13441 l M-1 | Nc1ccc(S(=O)(=O)Nc2ncccc2Cl)cc1

The next lines start with the compound.

Structure (SMILES) | K ass
Cc1ccc(NS(=O)(=O)c2ccc(N)cc2)nc1 | 9183 l M-1
Cc1cc(Br)cnc1NS(=O)(=O)c1ccc(N)cc1 | 5888 l M-1
Cc1ccnc(NS(=O)(=O)c2ccc(N)cc2)c1 | 6606 l M-1
Cc1cccc(NS(=O)(=O)c2ccc(N)cc2)n1 | 5129 l M-1
Nc1ccc(S(=O)(=O)Nc2ccc([N+](=O)[O-])cn2)cc1 | 20417 l M-1

tested on: not listed separately; assay: Acid dissociation constant; assay type: ADME; details: not given
Outline: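 pKa of the sulfapyridine acidic NH measured spectrophotometrically.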

pKa | Structure (SMILES)
5.25 | N#Cc1cccnc1NS(=O)(=O)c1ccc(N)cc1
7.26 | Cc1cc(Cl)cnc1NS(=O)(=O)c1ccc(N)cc1
8.07 | COc1cccnc1NS(=O)(=O)c1ccc(N)cc1
8.74 | Cc1cccnc1NS(=O)(=O)c1ccc(N)cc1
6.8 | Nc1ccc(S(=O)(=O)Nc2ncccc2Cl)cc1

The next lines start with the compound.

Structure (SMILES) | pKa
Cc1ccc(NS(=O)(=O)c2ccc(N)cc2)nc1 | 8.95
Cc1cc(Br)cnc1NS(=O)(=O)c1ccc(N)cc1 | 7.19
Cc1ccnc(NS(=O)(=O)c2ccc(N)cc2)c1 | 9.01
Cc1cccc(NS(=O)(=O)c2ccc(N)cc2)n1 | 9.2
Nc1ccc(S(=O)(=O)Nc2ccc([N+](=O)[O-])cn2)cc1 | 5.56

tested on: not listed separately; assay: Half life in rat; assay type: ADME, organism-based; details: in vivo
Outline: (§1)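 Male Sprague-Dawley rats received the SA sodium salt, 50 mg/kg, into the tail vein within 1 min. Tail-artery blood was sampled over time and plasma separated by centrifugation. Unmetabolized and total SA were assayed by modified Bratton-Marshall before and after hydrolysis of N4 metabolites. ke (or kC,U for unchanged drug) was obtained by computer fitting to a one-compartment model. Vc = dose / extrapolated initial plasma concentration.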

half-life [h] | Structure (SMILES)
1.44 | N#Cc1cccnc1NS(=O)(=O)c1ccc(N)cc1
8.15 | Cc1cc(Cl)cnc1NS(=O)(=O)c1ccc(N)cc1
1.27 | COc1cccnc1NS(=O)(=O)c1ccc(N)cc1
1.29 | Cc1cccnc1NS(=O)(=O)c1ccc(N)cc1
8.66 | Nc1ccc(S(=O)(=O)Nc2ncccc2Cl)cc1

More lines, now with the values behind:

Structure (SMILES) | half-life [h]
Cc1ccc(NS(=O)(=O)c2ccc(N)cc2)nc1 | 2.36
Cc1cc(Br)cnc1NS(=O)(=O)c1ccc(N)cc1 | 8.15
Cc1ccnc(NS(=O)(=O)c2ccc(N)cc2)c1 | 1.19
Nc1ccc(S(=O)(=O)Nc2ccc([N+](=O)[O-])cn2)cc1 | 16.5

tested on: not listed separately; assay: Half life was determined; assay type: ADME; details: rat

half-life [h] | Structure (SMILES)
1.88 | Cc1cccc(NS(=O)(=O)c2ccc(N)cc2)n1

tested on: not listed separately; assay: Overall elimination rate in rat; assay type: ADME, organism-based; details: in vivo, read-out: ke (converted); outline: as §1

k el [s⁻¹] | Structure (SMILES)
0.000133 | N#Cc1cccnc1NS(=O)(=O)c1ccc(N)cc1
2.36e-05 | Cc1cc(Cl)cnc1NS(=O)(=O)c1ccc(N)cc1
0.000151 | COc1cccnc1NS(=O)(=O)c1ccc(N)cc1
0.000149 | Cc1cccnc1NS(=O)(=O)c1ccc(N)cc1
2.22e-05 | Nc1ccc(S(=O)(=O)Nc2ncccc2Cl)cc1

More lines, now with the values behind:

Structure (SMILES) | k el [s⁻¹]
Cc1ccc(NS(=O)(=O)c2ccc(N)cc2)nc1 | 8.17e-05
Cc1cc(Br)cnc1NS(=O)(=O)c1ccc(N)cc1 | 2.36e-05
Cc1ccnc(NS(=O)(=O)c2ccc(N)cc2)c1 | 0.000161
Cc1cccc(NS(=O)(=O)c2ccc(N)cc2)n1 | 0.000102
Nc1ccc(S(=O)(=O)Nc2ccc([N+](=O)[O-])cn2)cc1 | 1.17e-05

species on record: Rattus norvegicus; assay: Apparent volume of distribution was determined in rat; assay type: ADME, organism-based; details: in vivo; outline: as §1

Vc [mL] | Structure (SMILES)
96.7 | N#Cc1cccnc1NS(=O)(=O)c1ccc(N)cc1
137.9 | Cc1cc(Cl)cnc1NS(=O)(=O)c1ccc(N)cc1
100.3 | COc1cccnc1NS(=O)(=O)c1ccc(N)cc1
131 | Cc1cccnc1NS(=O)(=O)c1ccc(N)cc1
147.5 | Nc1ccc(S(=O)(=O)Nc2ncccc2Cl)cc1

More lines, now with the values behind:

Structure (SMILES) | Vc [mL]
Cc1ccc(NS(=O)(=O)c2ccc(N)cc2)nc1 | 234
Cc1cc(Br)cnc1NS(=O)(=O)c1ccc(N)cc1 | 142.6
Cc1ccnc(NS(=O)(=O)c2ccc(N)cc2)c1 | 142.8
Cc1cccc(NS(=O)(=O)c2ccc(N)cc2)n1 | 168.6
Nc1ccc(S(=O)(=O)Nc2ccc([N+](=O)[O-])cn2)cc1 | 192.8
